We go through four compounds from ChEMBL document CHEMBL3228013 (J Med Chem, 1979).

Calls of active or inactive are those of the source. The calls are words filed in the database; no cut-off is given here.

For orientation: half-life means how long it takes for the measured level to halve.

One data set has as its system L1210. Put plainly: Antitumor activity against mouse L1210 cells allografted in mouse at 500 mg/kg, ip began on day 1 halved compound dose ended at […], ip measured on day 30. The format is functional, organism-based. Put shortly:
(§1)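 Female or male mice bearing L1210 lymphoid leukemia were tested under the NCI standard protocol. Dosing was ip, day 1 only, in aqueous Tween-80, at halved doses starting at 500 mg/kg and generally ending at 62.5 mg/kg. Mean survival time was assessed on day 30, and T/C ≥125% was taken as active.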

The test system of another data set is KB. Put plainly: Cytotoxicity against human KB cells. The format is functional, cell-based.
Data set [1] in a line: Half life of the compound in 1:4 D2O:[…] containing at 1 x 10^-3 M NaOD at 5 x 10^-2 M by UV-spectroscopy. The format is physicochemical. Conditions: 1:4 D2O:Me2SO-d2 with NaOD.
A further data set concerns Mus musculus. Put plainly: Toxicity in mouse allografted with mouse L1210 cells at 500 mg/kg, ip. The class given is organism-based. Set-up: dose 500 mg/kg, route intraperitoneal. Conditions: in vivo. Put shortly: as §1
The nature of data set [2]: Drug metabolism assessed as wheat germ orthophosphoric monoester phosphohydrolase-mediated hydrolysis at 1.5 mM by UV spectroscopy. The format is ADME. Conditions: triticum aestivum, 1500 µM. Summed up: (§2)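 Wheat germ orthophosphoric monoester phosphohydrolase (2.1 units/mg toward 2-carboxyphenyl phosphate) was used. Compound at 1.5 mM was incubated in 0.15 M NaOAc pH 5.0 with glycerin at about 25–26 °C for 2 h, against a reference cell without enzyme, with UV monitoring at 290 nm. 2-Carboxyphenyl phosphate was then added to check remaining enzyme activity.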

The nature of data set [3]: Inhibition of wheat germ orthophosphoric monoester phosphohydrolase using 2-carboxyphenyl phosphate as substrate at 1.5 mM after 2 hrs by UV spectroscopy. Conditions: triticum aestivum, 1500 µM. Summed up: as §2
Data set [4] can be described thus: Half life of the compound in 1:1 H2O:ethylalcohol containing 3.33 x 10^-3 M NaOH at 8.3 x 10^-5 M by UV-spectroscopy. The format is physicochemical. Conditions: 1:1 water:ethanol with NaOH.
Data set [5] is described as follows: Half life of the compound in 1:1 H2O:ethylalcohol containing 5 x 10^-3 M NaOH at 8.3 x 10^-5 M by UV-spectroscopy. The format is physicochemical. Conditions: 1:1 water:ethanol with NaOH.
The nature of data set [6]: Half life of the compound in 1:1 H2O:ethylalcohol containing 2.08 x 10^-3 M NaOH at 8.3 x 10^-5 M by UV-spectroscopy. Conditions: 1:1 water:ethanol with NaOH. The format is physicochemical.
The nature of data set [7]: Half life of the compound in 1:1 H2O:ethylalcohol containing 6.66 x 10^-3 M NaOH at 8.3 x 10^-5 M by UV-spectroscopy. The class given is physicochemical. Conditions: 1:1 water:ethanol with NaOH.
Data set [8] is described as follows: Half life of the compound in 1:1 H2O:ethylalcohol containing 8.33 x 10^-3 M NaOH at 8.3 x 10^-5 M by UV-spectroscopy. The class given is physicochemical. Conditions: 1:1 water:ethanol with NaOH.
A short description of data set [9]: Toxicity in ip dosed mouse allografted with mouse L1210 cells. The class given is organism-based. Conditions: in vivo. Summed up:
as §1

Take `CCOc1ccc(NP(=O)(Oc2c(F)c(F)c(F)c(F)c2F)N(CCCl)CCCl)cc1` (configuration not stated): the result with L1210 and with KB was inactive. The compound further had a half-life at 50000 µM in data set [1] of 8.17 min. Moreover, the Activity entry with Mus musculus is recorded as “Non-toxic”.
Regarding `O=P(Nc1ccccc1)(Oc1c(F)c(F)c(F)c(F)c1F)N(CCCl)CCCl` (configuration not stated), the result in the data set with L1210 and in the data set with KB was inactive. In addition, the half-life at 50000 µM in [1] is 5.3 min. The Activity result in the data set with Mus musculus is recorded as “Non-toxic”.
For the compound `NP(=O)(Oc1c(F)c(F)c(F)c(F)c1F)N(CCCl)CCCl` (configuration not stated), the outcome in the data set on L1210 and with KB was inactive. Besides, the Stability result in [2] is “Stable”. Further, the “inhibition (INH)” value in data set [3] is “Not Active”. Further, the half-life at 83 µM is 1.33 min in data set [4]; 0.867 min in [5]; 2 min in data set [6]; 0.717 min in data set [7]; 0.6 min in data set [8]. The compound further had an MTD in data set [9] of 31.2 mg/kg.
Turning to `Cc1ccc(NP(=O)(Oc2c(F)c(F)c(F)c(F)c2F)N(CCCl)CCCl)cc1` (configuration not stated), the outcome in the data set on L1210 and with KB was inactive. The compound further showed a half-life at 50000 µM in data set [1] of 6.53 min. The Activity entry in the data set on Mus musculus is “Non-toxic”.
